Assay results from different studies.
Lines come from different studies, so protocols differ.
Cell line: NCI-H226
Observed: cell growth or viability

SMILES | method | tested at | time | quantity | value
COc1ccc(C(=O)/C=C/c2ccccc2Br)cc1S(N)(=O)=O | SRB | 10 µM | – | inhibition | 79%
COc1cccc(Oc2ccccc2NC(=O)CNC(=O)c2cccc3ccccc23)c1 | SRB | – | 48 h | GI50 | 2.51 µM
CCCCC[C@H](O)CC(=O)CCc1ccc(O)c(OC)c1 | SRB | – | – | IC50 | 145 µM
O=c1[nH]cc(S(=O)(=O)Nc2cccc(-c3nnc(-c4cccc(Cl)c4)o3)c2)c(=O)[nH]1 | MTT | – | 24 h | IC50 | 7.7 µM
CCCCC/C=C/C(=O)CCc1ccc(O)c(OC)c1 | SRB | – | – | IC50 | 18 µM
Cc1cc(C)n(C(=S)[S][Au][PH](CCCCCC[PH]([Au][S]C(=S)n2nc(C)cc2C)(c2ccccc2)c2ccccc2)(c2ccccc2)c2ccccc2)n1 | SRB | – | – | GI50 | 2.52 µM
CCCc1n(Cc2ccc3ccccc3n2)cc[n+]1Cc1ccc2ccccc2n1 | SRB | – | – | TGI | 34.8 µM
COc1ccc(C(=O)/C=C/c2cc3c(cc2Br)OCO3)cc1S(N)(=O)=O | SRB | 10 µM | – | inhibition | 87%
O=C1NC(=NCc2cccs2)S/C1=C\c1ccc2ncccc2c1 | – | – | – | IC50 | > 10 µM
c1ccc(-c2n(Cc3ccc4ccccc4c3)cc[n+]2Cc2ccc3ccccc3c2)cc1 | SRB | – | – | TGI | 2.97 µM
COc1ccc(-c2ccc(-c3ccc(C(=N)N)nc3)s2)cc1 | SRB | – | – | GI50 | 1.81 µM
COc1ccc(C(=O)/C=C/c2cccc3ccccc23)cc1S(N)(=O)=O | SRB | – | 48 h | GI50 | 3.1 µM
CCc1n(Cc2ccc3ccccc3n2)cc[n+]1Cc1ccc2ccccc2n1 | SRB | – | – | TGI | 30.8 µM
COc1ccccc1/C=C/C(=O)c1ccc(OC)c(S(N)(=O)=O)c1 | SRB | – | 48 h | GI50 | 4 µM
CCc1n(Cc2ccc3ccccc3n2)cc[n+]1Cc1ccc2ccccc2c1 | SRB | – | – | TGI | 4.87 µM
O=C(/C=C/C=C/c1ccc2c(c1)OCO2)N1CCCCC1 | SRB | – | – | IC50 | 83.7 µM
COc1ccc(C(=O)/C=C/c2cccc(Br)c2)cc1S(N)(=O)=O | SRB | 10 µM | – | inhibition | 83%
